Screens (PubChem BioAssay)
Sampled rows, rich in hits. Any-hit rate of the full collection: about 0.79%.
bIAP activator = bovine intestinal alkaline phosphatase activators, primary screen, biochemical, bovine IAP, CDP-star luminescence; purified bovine IAP, 30 min; stronger effect = higher value; fold of DMSO-control signal, blank-subtracted; activation factor at 20 µM; 0.17% of 200,000 active;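 active = activation factor of 2 or more at 20 µM, a signal rise over negative controls twice the positive control's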
bIAP inhibitor = bovine intestinal alkaline phosphatase inhibitors, primary screen, selectivity assay for TNAP inhibitor project, biochemical, bovine IAP, CDP-star luminescence; alkaline phosphatase, intestinal [Bos taurus]; purified bovine IAP, 30 min; inhibition, % at 20 µM; 190,000 tested, under 10 active; AID 1019, 2008;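 active = over 50% inhibition of intestinal alkaline phosphatase at 20 µM in the single-dose screen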
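Assay system – bovine IAP enzyme · Quantity – bovine IAP at 1/65,000,000 final dilution · Detection – CDP-star luminescence signal · Times – 30 min reaction at room temperature · Also added – CDP-star substrate at 30 µM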
hIAP activ = human IAP activators, primary screen, biochemical, luminescence, uHTS. purified human IAP, CDP-Star luminescence, 30 min; stronger effect = higher value; 1 = vehicle-only enzyme, 0 = enzyme-free background. 0.16% of 330,000 active. Intestinal-type alkaline phosphatase (Homo sapiens), P09923. AID 2524, 2010. activation factor at 10 µM;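 active = activation factor of the enzyme at least 2-fold when tested at 20 µM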
Target sequence (P09923 whole entry, looked up): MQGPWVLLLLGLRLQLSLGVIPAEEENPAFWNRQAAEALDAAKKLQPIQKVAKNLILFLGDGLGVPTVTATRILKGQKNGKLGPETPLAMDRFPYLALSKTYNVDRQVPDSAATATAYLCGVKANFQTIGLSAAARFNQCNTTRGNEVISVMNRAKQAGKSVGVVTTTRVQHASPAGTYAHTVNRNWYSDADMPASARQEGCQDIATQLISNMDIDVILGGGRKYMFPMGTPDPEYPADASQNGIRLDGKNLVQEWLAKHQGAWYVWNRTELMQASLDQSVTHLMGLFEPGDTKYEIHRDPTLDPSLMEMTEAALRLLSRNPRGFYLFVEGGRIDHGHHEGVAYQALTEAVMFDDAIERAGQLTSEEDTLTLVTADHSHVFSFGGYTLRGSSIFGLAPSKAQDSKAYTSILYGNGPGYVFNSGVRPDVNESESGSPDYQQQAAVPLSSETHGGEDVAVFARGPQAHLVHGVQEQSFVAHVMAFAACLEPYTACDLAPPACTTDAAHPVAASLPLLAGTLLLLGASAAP
hIAP block = human IAP inhibitors, primary screen, biochemical, luminescence, uHTS; Intestinal-type alkaline phosphatase (Homo sapiens), P09923; purified IAP, CDP-Star luminescence, 30 min; inhibition, % at 10 µM; 0.12% of 330,000 active; AID 2544, 2010;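 active = inhibition reaching a set limit with compound at 10 µM in the primary screen, cut at about 35% in these data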
mIAP inh = inhibitors of mouse IAP, primary screen, biochemical, luminescence, uHTS. purified mouse IAP, CDP-Star luminescence, 30 min. inhibition, % at 10 µM. 0.2% of 330,000 active;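 active = inhibition of at least 40% at 10 µM in the primary screen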
mIAP act = activators of mouse IAP, primary screen, biochemical, luminescence, uHTS | intestinal alkaline phosphatase [Mus musculus] | muIAP, CDP-Star luminescence, 30 min; stronger effect = higher value; 1 = vehicle-only enzyme signal, 0 = enzyme-free wells | activation factor at 10 µM | 0.24% of 330,000 active;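 active = activation factor of at least 2 at 20 µM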
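System: Mouse IAP enzyme | Also added: CDP-Star substrate | Dosing: Compounds dispensed in DMSO | Schedule: 30 min enzyme-substrate-compound incubation at room temperature | Technique: Chemiluminescence readout | Control set: DMSO-only wells and no-enzyme negative control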
Hits are given with their value; - = inactive; . = no result given.

SMILES	bIAP activator	bIAP inhibitor	hIAP activ	hIAP block	mIAP inh	mIAP act
COc1ccc(NC(=O)c2ccc3c(=O)n(Cc4ccco4)c(=S)[nH]c3c2)c(OC)c1	-	-	-	-	44.9	-
COc1ccccc1CN(C)C(=O)CSCC(=O)Nc1ccccc1F	.	.	-	-	-	-
N#Cc1c(NC(=O)CSc2ncnc3sccc23)oc(-c2ccco2)c1-c1ccco1	-	-	-	-	70	-
COc1cc(CNCc2ccccn2)ccc1OCc1c(Cl)cccc1Cl	2.5	-	-	-	-	-
COc1ccc(C(=O)NCC(=O)OCC(=O)N2CCC(C)CC2)cc1OC	-	-	-	-	-	-
Cc1cc(=O)n2[nH]c(C(=O)O)nc2n1	-	-	-	-	-	-
O=C(Oc1cc(=O)oc2ccccc12)c1cccnc1Cl	2.4	-	-	-	-	-
Oc1ccc(Br)cc1-c1cc(-c2ccco2)[nH]n1	-	-	-	-	-	-
O=c1c(O[C@H]2O[C@@H](CO)[C@H](O)[C@@H](O)[C@@H]2O)c(-c2ccc(O)cc2)oc2cc(O)cc(O)c12	.	.	-	-	-	-
O=C1c2ccccc2C(=O)c2c(O)c(O)cc(O)c21	.	.	-	-	-	-
O=C(Oc1ccccc1C(=O)N1CCOCC1)c1ccc(F)cc1	.	.	-	-	-	-
COc1cccc(/C=N/NC(=O)c2cnccn2)c1	2.2	-	-	-	-	-
COCCN(C(=O)COC(=O)c1c(NC(C)=O)sc(C)c1C)c1c(N)n(Cc2ccccc2)c(=O)[nH]c1=O	.	.	-	-	-	-
O=C(CSc1ccccn1)Nc1cccc2ccccc12	-	-	-	-	68	-
O=C1S/C(=C\C=C\c2ccco2)C(=O)N1c1ccccc1	-	-	-	-	75.5	-
CCOc1cc(/C=C2\NC(=S)N(c3c(C)n(C)n(-c4ccccc4)c3=O)C2=O)ccc1O	-	-	-	-	42	-
CCOC(=O)c1ccc2c(c1)C1C=CCC1C(C(=O)O)N2 (configuration not stated)	-	-	-	-	55	-
N#CC1=C(S)N(c2ccccc2)C(c2ccc(-c3cc(Cl)ccc3Cl)o2)NC1=O (configuration not stated)	2	-	-	-	-	-
CCOC(=O)/C(C#N)=C/C=C1\C=Cc2ccccc2N1CC	-	-	-	-	44	-
O=C(Nc1ccc(N2CCOCC2)cc1)c1ccc(S(=O)(=O)NCc2ccco2)cc1	.	.	-	-	-	-
O=C(Nc1nc(-c2ccc(Cl)cc2)cs1)NC1CCCCC1	-	-	-	-	-	3.69
NC(=O)CN1CCN(S(=O)(=O)c2ccc(Br)cc2)CC1	-	-	-	-	-	-
CCOc1ccc(C(=O)COC(=O)c2nn(CC)c(=O)c3ccccc23)cc1	.	.	-	-	-	-
O=C(c1ccc2nc(-c3ccco3)c(-c3ccco3)nc2c1)N1CCN(c2ccccc2)CC1	-	-	-	-	-	-
Cc1ccc(S(=O)(=O)/N=C2/NC(=O)/C(=C/c3ccc(Br)o3)S2)cc1	-	-	-	-	-	-
